ChEMBL document CHEMBL1126685, “Bronchodilator activity of xanthine derivatives substituted with functional groups at the 1- or 7-position” (J Med Chem, 1993)
pEC50, pKi: −log10 of the molar value.

Tests used:
Cavia porcellus [1] = species on record: Cavia porcellus; test: Effective concentration required in vitro for heart stimulation (right atrium) in guinea pig; type: functional; conditions: Cardiac atrium
In short: (§1)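 Isolated right atrium of male Hartley guinea pigs, 25 °C Krebs-Henseleit gassed 95% O2–5% CO2, 0.5 g tension; cumulative concentrations; beating rate via cardiometer triggered by isometric contraction. EC15 = concentration raising rate 15% above unstimulated; 3–5 experiments.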

Cavia porcellus [2] = test: Positive chronotropic effect, 15% increase in heart rate of male Hartley guinea pigs on intraduodenal administration (mean of 3-5 animals); type: functional
In short: (§2)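 Urethane-anesthetized (1.5 g/kg ip), ventilated male Hartley guinea pigs; compound suspended in 0.5% carboxymethylcellulose given intraduodenally 5 min before iv acetylcholine 40 μg/kg (jugular, every 15 min, after three stable responses); Konzett–Rossler overflow bronchospasm and carotid-pulse heart rate followed 110 min.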

Adenosine receptor A1 [3] = target: T1, Adenosine receptor A1 (Cavia porcellus, UniProt P47745); test: Binding affinity against adenosine A1 receptor of cerebral cortex using [3H]CPX as a radioligand; type: tissue-based
T1 sequence (P47745 whole entry): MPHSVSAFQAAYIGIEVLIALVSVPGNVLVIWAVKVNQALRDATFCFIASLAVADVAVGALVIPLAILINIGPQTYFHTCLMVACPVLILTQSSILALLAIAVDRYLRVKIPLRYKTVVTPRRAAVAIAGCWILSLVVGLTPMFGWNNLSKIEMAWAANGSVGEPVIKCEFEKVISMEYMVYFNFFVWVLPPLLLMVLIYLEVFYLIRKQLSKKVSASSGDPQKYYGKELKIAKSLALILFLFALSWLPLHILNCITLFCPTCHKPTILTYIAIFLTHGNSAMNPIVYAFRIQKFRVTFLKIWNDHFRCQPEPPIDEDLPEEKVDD

Cavia porcellus [4] = species on record: Cavia porcellus; test: Effective concentration required in vitro for tracheal muscle (from male Hartley guinea pigs) relaxation; type: functional; conditions: Trachea
In short: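 Tracheal ring chains from male Hartley guinea pigs (300–500 g), 37 °C Krebs-Henseleit pH 7.4, 95% O2–5% CO2, 0.5 g tension, spontaneous tone; cumulative compound addition, isotonic recording.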

[5] = Bronchoselectivity expressed as ratio of stimulatory activity in the right atrium (EC15) to relaxant activity in the tracheal muscle (EC50); type: functional, Cardiac atrium
[6] = target: cyclic AMP phosphodiesterase (guinea pig); test: Inhibition of cyclic AMP-phosphodiesterase ( PDE) in the supernatant of tracheal muscle homogenate
[7] = target: Adenosine A2 receptor (guinea pig); test: Binding affinity against adenosine A2 receptor of striatal membrane using [3H]CGS-21680 as a radioligand
Cavia porcellus [8] = test: Bronchodilatory effect, 50% inhibition of spasmogen-induced response in male Hartley guinea pigs on intraduodenal administration; type: functional; in short: as §2
[9] = Bronchoselectivity, ratio of positive chronotropic action (ED15) to bronchodilator action (ED50); type: functional
Adenosine receptor A1 [10] = target: T1, Adenosine receptor A1; test: Binding affinity against Adenosine A1 receptor of cerebral cortex using [3H]-CPX; type: tissue-based
Cavia porcellus [11] = species on record: Cavia porcellus; test: In vitro guinea pig heart stimulation (right atrium); type: functional; conditions: Cardiac atrium; in short: as §1

| pKi (Adenosine receptor A1 [3]) | pEC50 (Cavia porcellus [4]) | Ki [6] | Ki [7] | pKi (Adenosine receptor A1 [10]) | SMILES | EC15 (Cavia porcellus [1]) | ED15 (Cavia porcellus [2]) | Selectivity [5] | ED50 (Cavia porcellus [8]) | Selectivity [9] | EC15 (Cavia porcellus [11]) |
| --- | --- | --- | --- | --- | --- | --- | --- | --- | --- | --- | --- |
|  |  |  |  |  | Cn1c(=O)c2nc[nH]c2n(C)c1=O.O [THEOPHYLLINE] | 62 µM | 20.2 mg/kg |  |  |  |  |
|  |  |  |  |  | CCCn1c(=O)[nH]c(=O)c2nc[nH]c21 [ENPROFYLLINE] | 18.3 µM | 95.1 mg/kg |  |  |  |  |
| 4.36 | 4.69 | 92 µM | > 200 µM |  | CCCn1c(=O)n(CCCN(C)C)c(=O)c2[nH]cnc21 | > 100 µM |  | 4.9 |  |  |  |
| 4.95 | 5.46 | 13 µM | 144 µM |  | CCCn1c(=O)n(CCC(C)=O)c(=O)c2[nH]cnc21 | 27 µM |  | 7.7 |  |  |  |
| < 3.70 | < 4.00 |  |  |  | CCCn1c(=O)n(C)c(=O)c2c1ncn2CC(=O)O | > 100 µM |  |  |  |  |  |
| 5.77 | 5.80 | 27.3 µM | 11.8 µM |  | C=CCn1c(=O)c2[nH]cnc2n(CCC)c1=O | 5.4 µM |  | 3.4 |  |  |  |
| < 3.70 | 4.39 | > 200 µM | > 200 µM |  | CCCn1c(=O)n(CC(=O)O)c(=O)c2[nH]cnc21 | > 100 µM |  | 2.4 |  |  |  |
| 4.91 | 5.54 | 48.7 µM | 15.7 µM |  | CCCn1c(=O)n(CCCOC)c(=O)c2[nH]cnc21 | 31.3 µM | 10.7 mg/kg | 10.8 | 0.72 mg/kg | 14.9 |  |
| 4.92 | 5.29 | 12.6 µM | 68.7 µM |  | CCCn1c(=O)n(CCCO)c(=O)c2[nH]cnc21 | 26.4 µM |  | 5.2 |  |  |  |
| 4.91 | 4.44 | 72.7 µM | 58.7 µM |  | CCCn1c(=O)n(C)c(=O)c2c1ncn2CCOC | > 100 µM |  | 2.8 |  |  |  |
| 4.02 | 5.72 | 20.7 µM | > 200 µM |  | CCCn1c(=O)n(C)c(=O)c2c1ncn2CC(C)=O | 37.5 µM | 30 mg/kg | 19.7 | 1.49 mg/kg | 20.1 |  |
| < 3.70 | < 4.00 | 53 µM | > 200 µM |  | CCCn1c(=O)n(C)c(=O)c2c1ncn2CCN(C)C | > 100 µM |  | 1 |  |  |  |
| < 3.70 | 4.67 | 60 µM | > 200 µM |  | CCCn1c(=O)n(CCC(=O)O)c(=O)c2[nH]cnc21 | > 100 µM |  | 4.7 |  |  |  |
| < 3.70 | < 4.00 |  |  |  | CCCn1c(=O)n(C)c(=O)c2c1ncn2CCC(N)=O | > 100 µM |  |  |  |  |  |
| 4.40 | < 4.00 |  |  |  | CCCn1c(=O)n(CC(N)=O)c(=O)c2[nH]cnc21 | > 100 µM |  |  |  |  |  |
| < 3.70 | < 4.00 | > 200 µM | > 200 µM |  | CCCn1c(=O)n(C)c(=O)c2c1ncn2CCC(=O)O | > 100 µM |  | 1 |  |  |  |
| 5.60 | 6.15 | 8.2 µM | 21.6 µM |  | CCCn1c(=O)n(CCOC)c(=O)c2[nH]cnc21 | 6.3 µM |  | 9 |  |  |  |
|  |  |  |  |  | CCCn1c(=O)n(C)c(=O)c2c1ncn2CC | > 100 µM |  |  |  |  |  |
| 4.81 | 4.95 |  |  |  | C=CCn1cnc2c1c(=O)n(C)c(=O)n2CCC | 22.4 µM |  |  |  |  |  |
| 5.72 | 7.15 | 22.3 µM | 12 µM |  | CCCn1c(=O)n(CCOCC)c(=O)c2[nH]cnc21 | 25.3 µM | 20 mg/kg | 361 | 1.7 mg/kg | 11.8 |  |
| 5.22 | 4.77 | 29.9 µM | 5.6 µM |  | C=CCCn1cnc2c1c(=O)n(C)c(=O)n2CCC | 30.6 µM |  | 1.8 |  |  |  |

| pKi (Adenosine receptor A1 [3]) | pEC50 (Cavia porcellus [4]) | Ki [6] | Ki [7] | pKi (Adenosine receptor A1 [10]) | SMILES | EC15 (Cavia porcellus [1]) | ED15 (Cavia porcellus [2]) | Selectivity [5] | ED50 (Cavia porcellus [8]) | Selectivity [9] | EC15 (Cavia porcellus [11]) |
| --- | --- | --- | --- | --- | --- | --- | --- | --- | --- | --- | --- |
| 4.52 | 4.91 | 32.8 µM | > 200 µM |  | CCCn1c(=O)n(C)c(=O)c2c1ncn2CCC(C)=O | > 100 µM |  | 8.2 |  |  |  |
|  | 5.80 |  | 8 µM |  | CCCn1c(=O)n(C)c(=O)c2[nH]cnc21 | 3.3 µM | 5.7 mg/kg | 2.1 | 4.44 mg/kg | 1.3 |  |
| 4.61 | 5.34 | 136 µM | 22.9 µM |  | CCCn1c(=O)n(C)c(=O)c2c1ncn2CCOCC | > 100 µM | 25.2 mg/kg | 21.7 | 12.1 mg/kg | 2.1 |  |
| 6.68 |  |  |  |  | CCCn1c(=O)c2nc[nH]c2n(CCC)c1=O | 20 µM | 25.5 mg/kg |  | 4.69 mg/kg |  |  |
| 4.50 | 4.88 | 56.3 µM | > 200 µM |  | CCCn1c(=O)n(CCC(N)=O)c(=O)c2[nH]cnc21 | 31.2 µM |  | 2.4 |  |  |  |
| 4.64 | 7.22 | 16.4 µM |  |  | CCCn1c(=O)n(CCCCC(C)=O)c(=O)c2[nH]cnc21 | 3.6 µM | 13.5 mg/kg | 62 | 2.55 mg/kg | 5.3 |  |
| < 3.70 | < 4.00 | 119 µM | > 200 µM |  | CCCn1c(=O)n(C)c(=O)c2c1ncn2CC(N)=O | > 100 µM |  | 1 |  |  |  |
| 4.80 | 5.77 | 40.8 µM | 162 µM |  | CCCn1c(=O)n(CCC#N)c(=O)c2[nH]cnc21 | 4.3 µM |  | 2.5 |  |  |  |
| 5.18 | 4.45 | 16.5 µM | 12.8 µM |  | CCCn1c(=O)n(C)c(=O)c2c1ncn2CC#N | > 100 µM |  | 2.8 |  |  |  |
| 4.94 | 4.83 | 46.4 µM | > 200 µM |  | CCCn1c(=O)n(CC(C)=O)c(=O)c2[nH]cnc21 | 45.7 µM |  | 3.1 |  |  |  |
| 5.37 | 5.57 | 9 µM | > 200 µM |  | CCCn1c(=O)n(CCN(C)C)c(=O)c2[nH]cnc21 | > 100 µM | > 100 mg/kg | 37 | 5.65 mg/kg | > 17.7 |  |
| 3.95 | 4.65 | 26.2 µM | > 200 µM |  | CCCn1c(=O)n(C)c(=O)c2c1ncn2CCCO | > 100 µM |  | 4.4 |  |  |  |
| 4.05 | 4.56 | 46 µM | > 200 µM |  | CCCn1c(=O)n(C)c(=O)c2c1ncn2CCC#N | > 100 µM |  | 3.6 |  |  |  |
| < 3.70 | < 4.00 | > 200 µM | > 200 µM |  | CCCn1c(=O)n(C)c(=O)c2c1ncn2CCCN(C)C | > 100 µM |  | 1 |  |  |  |
|  | 8.00 |  |  | 4.78 | CCCCn1c(=O)c2c(ncn2CC(C)=O)n(CCCC)c1=O [DENBUFYLLINE] |  | 90 mg/kg |  | 5.9 mg/kg |  | 6 µM |
|  | 5.30 |  | 43.8 µM |  | CCCn1cnc2c1c(=O)n(C)c(=O)n2CCC | > 100 µM | > 100 mg/kg | 20 | 27.5 mg/kg | > 3.6 |  |
| 4.38 | 4.50 | 28.7 µM | > 200 µM |  | CCCn1c(=O)n(C)c(=O)c2c1ncn2CCO | > 100 µM |  | 3.1 |  |  |  |
| 4.30 | 6.29 | 14.1 µM | > 200 µM |  | CCCn1c(=O)n(CCO)c(=O)c2[nH]cnc21 | 2 µM |  | 3.9 |  |  |  |
|  | 5.89 |  | 3.9 µM |  | CCCn1c(=O)n(CC)c(=O)c2[nH]cnc21 | 6.1 µM |  | 4.7 |  |  |  |
| 5.68 | 5.38 |  |  |  | CCCn1c(=O)n(CC#N)c(=O)c2[nH]cnc21 | 1.7 µM |  |  |  |  |  |

| SMILES | pKi (Adenosine receptor A1 [3]) | pEC50 (Cavia porcellus [4]) | Ki [6] | Ki [7] | pKi (Adenosine receptor A1 [10]) | EC15 (Cavia porcellus [1]) | ED15 (Cavia porcellus [2]) | Selectivity [5] | ED50 (Cavia porcellus [8]) | Selectivity [9] | EC15 (Cavia porcellus [11]) |
| --- | --- | --- | --- | --- | --- | --- | --- | --- | --- | --- | --- |
| CC(=O)CCCCn1c(=O)c2c(ncn2C)n(C)c1=O [PENTOXIFYLLINE] | 3.74 | 4.55 |  |  |  | 52.4 µM | 39.4 mg/kg |  | 43 mg/kg |  |  |
